Measured values reported in ChEMBL document CHEMBL3085679, “Combining in silico and biophysical methods for the development of Pseudomonas aeruginosa quorum sensing inhibitors: an alternative approach for structure-based drug design” (J Med Chem, 2013).
Active and inactive are the calls of the source. No cut-off for these calls is given here.

What was measured:
[1] = Inhibition of Pseudomonas aeruginosa recombinant His6-tagged PqsD expressed in Escherichia coli BL21(lambda DE3) assessed as anthraniloyl-CoA and beta-ketodecanoic acid conversion to heptyl-4-hydroxyquinoline preincubated for 10 mins prior to substrate addition by LC-MS/MS analysis
Outline: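 HHQ formation from anthraniloyl-CoA and β-ketodecanoic acid by purified PqsD (0.1 µM) in 0.05 M MOPS pH 7.0, 0.005% Triton X-100, 0.5% final DMSO; 10 min preincubation with inhibitor at 37 °C, started with anthraniloyl-CoA (5 µM final) and β-ketodecanoic acid (70 µM final); HHQ quantified by LC-MS, DMSO control set to 100%; triplicates.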

Pseudomonas aeruginosa [2] = assay: Binding affinity to tryptically digested Pseudomonas aeruginosa recombinant His6-tagged PqsD ACoA-channel expressed in Escherichia coli BL21(lambda DE3) at 10 uM after 60 mins by MALDI-TOF-MS analysis
Outline: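 PqsD (10 µM) and compound (10 µM) preincubated 60 min at 37 °C in 0.05 M MOPS pH 7.0, 0.005% Triton X-100, 0.5% DMSO; buffer exchanged to 0.05 M NH4HCO3 pH 8.1 by diafiltration, trypsin digestion overnight, DTT added; peptides analysed by MALDI-TOF in positive reflector mode, tracking the Cys112-containing fragment.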

Pseudomonas aeruginosa [3] = assay: Binding affinity to Pseudomonas aeruginosa recombinant His6-tagged PqsD ACoA-channel expressed in Escherichia coli BL21(lambda DE3) at 25 uM after 30 mins by LC-ESI-MS analysis
Outline: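 PqsD (25 µM) preincubated 30 min at 37 °C with compound (25 µM) in 0.05 M Tris-HCl pH 8.0, 0.5% DMSO; DTT added, then reversed-phase HPLC (C8, water/acetonitrile with 0.05% TFA gradient, 45 °C) coupled to ESI high-resolution TOF MS to detect intact protein–inhibitor adduct mass.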

Pseudomonas aeruginosa [4] = assay: Competitive binding affinity to Pseudomonas aeruginosa recombinant His6-tagged PqsD ACoA-channel expressed in Escherichia coli BL21(lambda DE3) at 100 uM by SPR analysis in presence of (2-nitrophenyl)methanol
Outline: (§1)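 SPR competition: amine-coupled PqsD on CMD500M chip preincubated by adding competitor (100 µM) to running buffer (50 mM MOPS pH 8.0, 150 mM NaCl, 5% DMSO, 0.1% Triton X-100), flushed at 50 µL/min until stable; test compounds (100 µM) then injected twice at 10 µL/min, 120 s association, 300 s dissociation.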

Pseudomonas aeruginosa [5] = assay: Competitive binding affinity to Pseudomonas aeruginosa recombinant His6-tagged PqsD ACoA-channel expressed in Escherichia coli BL21(lambda DE3) at 100 uM by SPR analysis in presence of (2-nitrophenyl)(phenyl)methanol; outline: as §1
[6] = Binding affinity to Pseudomonas aeruginosa recombinant His6-tagged PqsD expressed in Escherichia coli BL21(lambda DE3) measured every 180 seconds by isothermal titration calorimetric analysis
Outline: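 ITC at 25 °C in PBS pH 7.4, 10% glycerol, 5% DMSO; 100 µM His6-PqsD in cell titrated with 2 µL injections of 1.0 mM ligand every 180 s; ligand diluted 1:20 from 20 mM DMSO stock; protein quantified by A280 (ε 17,780 M−1 cm−1); stoichiometry and KD fitted.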

Pseudomonas aeruginosa [7] = assay: Binding affinity to Pseudomonas aeruginosa recombinant His6-tagged PqsD expressed in Escherichia coli BL21(lambda DE3) at 100 uM by SPR analysis
Outline: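 SPR: wild-type or R223A mutant PqsD amine-coupled to CMD500M chip (5000-6000 RU) at 12 °C; running buffer 50 mM MOPS pH 8.0, 150 mM NaCl, 5% DMSO, 0.1% Triton X-100; compounds at 100 µM final injected twice, 120 s association, 300 s dissociation, 50 µL/min; double referencing with blanks and DMSO calibration.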

Pseudomonas aeruginosa [8] = assay: Inhibition of anthraniloyl coenzyme A binding to Pseudomonas aeruginosa recombinant His6-tagged PqsD ACoA-channel expressed in Escherichia coli BL21(lambda DE3) by SPR analysis
Pseudomonas aeruginosa [9] = assay: Binding affinity to Pseudomonas aeruginosa recombinant His6-tagged PqsD R223A mutant expressed in Escherichia coli BL21(lambda DE3) at 100 uM by SPR analysis
Outline: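 Recombinant His6-PqsD R223A (E. coli BL21(λDE3), Ni-NTA purified) amine-coupled to CMD500M chip at 5000-6000 RU. Compounds diluted from 10 mM DMSO stock to 100 µM final in running buffer (50 mM MOPS pH 8.0, 150 mM NaCl, 5% DMSO, 0.1% Triton X-100). Run at 12 °C, 50 µL/min. Each compound injected twice, 120 s association, 300 s dissociation. Data double-referenced against blanks and DMSO calibration.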

Pseudomonas aeruginosa [10] = assay: Competitive binding affinity to Pseudomonas aeruginosa recombinant His6-tagged PqsD ACoA-channel expressed in Escherichia coli BL21(lambda DE3) at 1 mM by saturation transfer difference NMR analysis in presence of (2-nitrophenyl)(phenyl)methanol
Escherichia coli = assay: Inhibition of Escherichia coli RNA polymerase at 200 uM preincubated for 10 mins prior to DNA template and NTPs addition measured after 10 mins by [5,6-3H]-UTP incorporation assay relative to control
Outline: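 E. coli RNA polymerase holoenzyme (1 unit) in 40 mM Tris-HCl pH 7.5, 150 mM KCl, 10 mM MgCl2, 10 mM DTT, 0.1% CHAPS, RNase inhibitor, 2% final DMSO; preincubated with compound 10 min at 25 °C; started with plasmid DNA template plus 400 µM ATP/CTP/GTP, 100 µM UTP and [5,6-3H]-UTP, 10 min at 37 °C; TCA-precipitated RNA counted by scintillation.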

| IC50 [1] [µM] | Activity (Pseudomonas aeruginosa [5]) | SMILES | other results |
| --- | --- | --- | --- |
| 37 | – | COc1ccc(-c2cc(NC(=O)NCCC(=O)O)c(C(=O)O)s2)cc1 | – |
| 54 | – | COc1ccc(-c2cc(NC(=O)N[C@H](C)C(=O)O)c(C(=O)O)s2)cc1 | – |
| 56 | – | COc1ccc(-c2cc(NC(=O)NC(C)(C)C(=O)O)c(C(=O)O)s2)cc1 | – |
| 7 | – | COc1ccc(-c2cc(NC(=O)NCC(=O)O)c(C(=O)O)s2)cc1 | – |
| 2 | – | COc1ccc(-c2cc(NC(=O)N[C@@H](C)C(=O)O)c(C(=O)O)s2)cc1 | inhibition (Escherichia coli): 10% |
| 58 | – | COc1ccc(-c2cc(NC(=O)NCCc3ccccc3)c(C(=O)O)s2)cc1 | – |

More lines, now with the values behind:

| SMILES | IC50 [1] [µM] | Activity (Pseudomonas aeruginosa [5]) | other results |
| --- | --- | --- | --- |
| O=C(CCl)Nc1ccc(-c2cc(NC(=O)N[C@@H](Cc3ccccc3)C(=O)O)c(C(=O)O)s2)cc1 | 2 | – | Activity (Pseudomonas aeruginosa [2]): Active; Activity (Pseudomonas aeruginosa [3]): Active |
| CCN(Cc1ccccc1)C(=O)Nc1cc(-c2ccc(OC)cc2)sc1C(=O)O | 6 | Active | Activity (Pseudomonas aeruginosa [4]): inactive; Kd [6]: 6.3 µM; Activity (Pseudomonas aeruginosa [7]): Active; inhibition (Pseudomonas aeruginosa [8]): Active |
| COc1ccc(-c2cc(NC(=O)N[C@H](Cc3ccccc3)C(=O)O)c(C(=O)O)s2)cc1 | 26 | – | – |
| COc1ccc(-c2cc(NC(N)=O)c(C(=O)O)s2)cc1 | 170 | Active | RU (Pseudomonas aeruginosa [9]): 6; RU (Pseudomonas aeruginosa [7]): 25 |
| COc1ccc(-c2cc(NC(=O)N[C@@H](Cc3ccccc3)C(=O)O)c(C(=O)O)s2)cc1 | 0.5 | Active | Activity (Pseudomonas aeruginosa [10]): Active; inhibition (Escherichia coli): 10% |
| NC(=O)Nc1cc(-c2ccc(Oc3ccccc3)cc2)sc1C(=O)O | 20 | Active | Activity (Pseudomonas aeruginosa [4]): Active; Activity (Pseudomonas aeruginosa [7]): Active |
